# Measurements published in ChEMBL document CHEMBL3044834, “Novel protoporphyrinogen oxidase inhibitors: 3H-pyrazolo[3,4-d][1,2,3]triazin-4-one derivatives” (J Agric Food Chem, 2008).
# Tested on: Brassica rapa subsp. oleifera
# Test: Herbicidal activity against Brassica rapa subsp. oleifera assessed as inhibition of fresh weed plant weight at 375 g/ha using pre-emergence treatment protocol
# Type: functional
row,Compound,inhibition at 375 g/ha
1,C#CCN1C(=O)COc2cc(F)c(-n3nnc4nn(CC=C)cc4c3=O)cc21,100%

# Tested on: Digitaria sanguinalis
# Test: Herbicidal activity against Digitaria sanguinalis (hairy crabgrass) assessed as inhibition of fresh weed plant weight at 93.75 g/ha using pre-emergence treatment protocol
# Type: functional
row,Compound,inhibition at 93.75 g/ha
1,C#CCN1C(=O)COc2cc(F)c(-n3nnc4nn(CC=C)cc4c3=O)cc21,6.1%

# Tested on: Digitaria sanguinalis
# Test: Herbicidal activity against Digitaria sanguinalis (hairy crabgrass) assessed as inhibition of fresh weed plant weight at 375 g/ha using pre-emergence treatment protocol
# Type: functional
row,Compound,inhibition at 375 g/ha
1,C#CCN1C(=O)COc2cc(F)c(-n3nnc4nn(CC=C)cc4c3=O)cc21,24.5%

# Tested on: Digitaria sanguinalis
# Test: Herbicidal activity against Digitaria sanguinalis (hairy crabgrass) assessed as inhibition of fresh weed plant weight at 1500 g/ha using pre-emergence treatment protocol
# Type: functional
row,Compound,inhibition at 1500 g/ha
1,C#CCN1C(=O)COc2cc(F)c(-n3nnc4nn(CC=C)cc4c3=O)cc21,80.7%

# Tested on: Brassica rapa subsp. oleifera
# Test: Herbicidal activity against Brassica rapa subsp. oleifera assessed as inhibition of fresh weed plant weight at 750 g/ha using post-emergence treatment protocol
# Type: functional
# Method in brief: (§1)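 Test compounds made up as emulsions by dissolving in 100 µL N,N-dimethylformamide, then adding a little Tween 20 and water. For post-emergence, weed seedlings at one leaf and one stem were sprayed at the same rates as the pre-emergence test. Fresh weight was recorded 15 days after treatment and expressed as percent inhibition versus controls. All treatments were run in triplicate.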
row,Compound,inhibition at 750 g/ha
1,C#CCN1C(=O)COc2cc(F)c(-n3nnc4nn(CC=C)cc4c3=O)cc21,50.4%

# Tested on: Brassica rapa subsp. oleifera
# Test: Herbicidal activity against Brassica rapa subsp. oleifera assessed as inhibition of fresh weed plant weight at 93.75 g/ha using post-emergence treatment protocol
# Type: functional
# Method in brief: as §1
row,Compound,inhibition at 93.75 g/ha
1,C#CCN1C(=O)COc2cc(F)c(-n3nnc4nn(CC=C)cc4c3=O)cc21,0%

# Tested on: Amaranthus retroflexus
# Test: Herbicidal activity against Amaranthus retroflexus assessed as inhibition of fresh weed plant weight at 750 g/ha using post-emergence treatment protocol
# Type: functional
# Method in brief: as §1
row,Compound,inhibition at 750 g/ha
1,C#CCN1C(=O)COc2cc(F)c(-n3nnc4nn(CC=C)cc4c3=O)cc21,100%

# Tested on: Amaranthus retroflexus
# Test: Herbicidal activity against Amaranthus retroflexus assessed as inhibition of fresh weed plant weight at 1500 g/ha using pre-emergence treatment protocol
# Type: functional
row,Compound,inhibition at 1500 g/ha
1,C#CCN1C(=O)COc2cc(F)c(-n3nnc4nn(CC=C)cc4c3=O)cc21,100%

# Tested on: Digitaria sanguinalis
# Test: Herbicidal activity against Digitaria sanguinalis (hairy crabgrass) assessed as inhibition of fresh weed plant weight at 1500 g/ha using post-emergence treatment protocol
# Type: functional
# Method in brief: as §1
row,Compound,inhibition at 1500 g/ha
1,C#CCN1C(=O)COc2cc(F)c(-n3nnc4nn(CC=C)cc4c3=O)cc21,32.7%

# Tested on: Digitaria sanguinalis
# Test: Herbicidal activity against Digitaria sanguinalis (hairy crabgrass) assessed as inhibition of fresh weed plant weight at 187.5 g/ha using post-emergence treatment protocol
# Type: functional
# Method in brief: as §1
row,Compound,inhibition at 187.5 g/ha
1,C#CCN1C(=O)COc2cc(F)c(-n3nnc4nn(CC=C)cc4c3=O)cc21,0%

# Tested on: Amaranthus retroflexus
# Test: Herbicidal activity against Amaranthus retroflexus assessed as inhibition of fresh weed plant weight at 93.75 g/ha using pre-emergence treatment protocol
# Type: functional
row,Compound,inhibition at 93.75 g/ha
1,C#CCN1C(=O)COc2cc(F)c(-n3nnc4nn(CC=C)cc4c3=O)cc21,100%

# Tested on: Digitaria sanguinalis
# Test: Herbicidal activity against Digitaria sanguinalis (hairy crabgrass) assessed as inhibition of fresh weed plant weight at 93.75 g/ha using post-emergence treatment protocol
# Type: functional
# Method in brief: as §1
row,Compound,inhibition at 93.75 g/ha
1,C#CCN1C(=O)COc2cc(F)c(-n3nnc4nn(CC=C)cc4c3=O)cc21,0%

# Tested on: Echinochloa crus-galli
# Test: Herbicidal activity against Echinochloa crus-galli (barnyard grass) assessed as inhibition of fresh weed plant weight at 375 g/ha using pre-emergence treatment protocol
# Type: functional
# Method in brief: as §1
row,Compound,inhibition at 375 g/ha
1,C#CCN1C(=O)COc2cc(F)c(-n3nnc4nn(CC=C)cc4c3=O)cc21,49.1%

# Tested on: Brassica rapa subsp. oleifera
# Test: Herbicidal activity against Brassica rapa subsp. oleifera assessed as inhibition of fresh weed plant weight at 750 g/ha using pre-emergence treatment protocol
# Type: functional
row,Compound,inhibition at 750 g/ha
1,C#CCN1C(=O)COc2cc(F)c(-n3nnc4nn(CC=C)cc4c3=O)cc21,100%

# Tested on: Echinochloa crus-galli
# Test: Herbicidal activity against Echinochloa crus-galli (barnyard grass) assessed as inhibition of fresh weed plant weight at 1500 g/ha using pre-emergence treatment protocol
# Type: functional
row,Compound,inhibition at 1500 g/ha
1,C#CCN1C(=O)COc2cc(F)c(-n3nnc4nn(CC=C)cc4c3=O)cc21,100%

# Tested on: Brassica rapa subsp. oleifera
# Test: Herbicidal activity against Brassica rapa subsp. oleifera assessed as inhibition of fresh weed plant weight at 187.5 g/ha using pre-emergence treatment protocol
# Type: functional
row,Compound,inhibition at 187.5 g/ha
1,C#CCN1C(=O)COc2cc(F)c(-n3nnc4nn(CC=C)cc4c3=O)cc21,90.8%

# Tested on: Digitaria sanguinalis
# Test: Herbicidal activity against Digitaria sanguinalis (hairy crabgrass) assessed as inhibition of fresh weed plant weight at 750 g/ha using post-emergence treatment protocol
# Type: functional
# Method in brief: as §1
row,Compound,inhibition at 750 g/ha
1,C#CCN1C(=O)COc2cc(F)c(-n3nnc4nn(CC=C)cc4c3=O)cc21,0%

# Tested on: Digitaria sanguinalis
# Test: Herbicidal activity against Digitaria sanguinalis (hairy crabgrass) assessed as inhibition of fresh weed plant weight at 187.5 g/ha using pre-emergence treatment protocol
# Type: functional
row,Compound,inhibition at 187.5 g/ha
1,C#CCN1C(=O)COc2cc(F)c(-n3nnc4nn(CC=C)cc4c3=O)cc21,16.3%

# Tested on: Echinochloa crus-galli
# Test: Herbicidal activity against Echinochloa crus-galli (barnyard grass) assessed as inhibition of fresh weed plant weight at 375 g/ha using post-emergence treatment protocol
# Type: functional
# Method in brief: as §1
row,Compound,inhibition at 375 g/ha
1,C#CCN1C(=O)COc2cc(F)c(-n3nnc4nn(CC=C)cc4c3=O)cc21,17.6%

# Tested on: Brassica rapa subsp. oleifera
# Test: Herbicidal activity against Brassica rapa subsp. oleifera assessed as inhibition of fresh weed plant weight at 187.5 g/ha using post-emergence treatment protocol
# Type: functional
# Method in brief: as §1
row,Compound,inhibition at 187.5 g/ha
1,C#CCN1C(=O)COc2cc(F)c(-n3nnc4nn(CC=C)cc4c3=O)cc21,0%
